# Active and inactive are the calls of the source. No cut-off for these calls is given here.
# What was measured:
# [1] = biological target: T1, Metabotropic glutamate receptor 5 (Rattus norvegicus, UniProt P31424); experiment: Displacement of [3H]MPEP from mGluR5 in Sprague-Dawley rat brain membrane after 60 mins by liquid scintillation counting; format: cell membranes
# [2] = biological target: T1, Metabotropic glutamate receptor 5; experiment: Inverse agonist activity at rat mGluR5 expressed in HEK293A cells coexpressing Gqalpha assessed as inhibition of basal D-myo-inositol 1 production by ELISA
# [3] = tested on: Mus musculus; experiment: Anxiolytic activity in Swiss Webster mouse assessed as increase in locomotor activity at 30 mg/kg, ip administered as single dose 15 mins prior to testing by open-field test; format: functional, organism-based; parameters: dose 30 mg/kg
# Procedure, shortened: (§1)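 Open-field test in mice. Drugs were suspended in 2% ethanol/10% Tween 80/water (MTEP in saline) and given ip 15 min before testing. Locomotor activity and time in the center region were recorded. n = 10–12 per dose, means ± SEM. Each dose was compared with its within-group vehicle cohort by one-way ANOVA with Bonferroni post hoc test.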
# [4] = tested on: Mus musculus; experiment: Anxiolytic activity in Swiss Webster mouse assessed as increase in time spent in the centre region at 30 mg/kg, ip administered as single dose 15 mins prior to testing by open-field test; format: functional, organism-based; parameters: dose 30 mg/kg; procedure, shortened: as §1
# [5] = tested on: Mus musculus; experiment: Anxiolytic activity in Swiss Webster mouse assessed as increase in time spent in light compartment at 30 mg/kg, ip administered as single dose 15 mins prior to testing by light-dark box test; format: functional, organism-based; parameters: dose 30 mg/kg
# Procedure, shortened: (§2)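 Light–dark box test in mice. Drugs were given ip 15 min pretest in a 2% ethanol, 10% Tween 80 and water suspension (MTEP in saline). Read-outs were the proportion of time in the light compartment and the number of light–dark transitions. n = 10–12 per dose, means ± SEM. One-way ANOVA with Bonferroni test against the within-group vehicle cohort.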
# [6] = tested on: Mus musculus; experiment: Anxiolytic activity in Swiss Webster mouse assessed as increase in number of compartment transitions at 30 mg/kg, ip administered as single dose 15 mins prior to testing by light-dark box test; format: functional, organism-based; parameters: dose 30 mg/kg; procedure, shortened: as §2
# [7] = biological target: Metabotropic glutamate receptor 5 (Rattus norvegicus) (UniProt P31424); experiment: Inverse agonist activity at rat mGluR5 expressed in HEK293A cells coexpressing Gqalpha assessed as inhibition of quisqualic-induced D-myo-inositol 1 production by ELISA; format: functional, cell-based; conditions: HEK293-A
# Metabotropic glutamate receptor 5 (Rattus norvegicus), sequence (P31424 21-1203 limits assumed): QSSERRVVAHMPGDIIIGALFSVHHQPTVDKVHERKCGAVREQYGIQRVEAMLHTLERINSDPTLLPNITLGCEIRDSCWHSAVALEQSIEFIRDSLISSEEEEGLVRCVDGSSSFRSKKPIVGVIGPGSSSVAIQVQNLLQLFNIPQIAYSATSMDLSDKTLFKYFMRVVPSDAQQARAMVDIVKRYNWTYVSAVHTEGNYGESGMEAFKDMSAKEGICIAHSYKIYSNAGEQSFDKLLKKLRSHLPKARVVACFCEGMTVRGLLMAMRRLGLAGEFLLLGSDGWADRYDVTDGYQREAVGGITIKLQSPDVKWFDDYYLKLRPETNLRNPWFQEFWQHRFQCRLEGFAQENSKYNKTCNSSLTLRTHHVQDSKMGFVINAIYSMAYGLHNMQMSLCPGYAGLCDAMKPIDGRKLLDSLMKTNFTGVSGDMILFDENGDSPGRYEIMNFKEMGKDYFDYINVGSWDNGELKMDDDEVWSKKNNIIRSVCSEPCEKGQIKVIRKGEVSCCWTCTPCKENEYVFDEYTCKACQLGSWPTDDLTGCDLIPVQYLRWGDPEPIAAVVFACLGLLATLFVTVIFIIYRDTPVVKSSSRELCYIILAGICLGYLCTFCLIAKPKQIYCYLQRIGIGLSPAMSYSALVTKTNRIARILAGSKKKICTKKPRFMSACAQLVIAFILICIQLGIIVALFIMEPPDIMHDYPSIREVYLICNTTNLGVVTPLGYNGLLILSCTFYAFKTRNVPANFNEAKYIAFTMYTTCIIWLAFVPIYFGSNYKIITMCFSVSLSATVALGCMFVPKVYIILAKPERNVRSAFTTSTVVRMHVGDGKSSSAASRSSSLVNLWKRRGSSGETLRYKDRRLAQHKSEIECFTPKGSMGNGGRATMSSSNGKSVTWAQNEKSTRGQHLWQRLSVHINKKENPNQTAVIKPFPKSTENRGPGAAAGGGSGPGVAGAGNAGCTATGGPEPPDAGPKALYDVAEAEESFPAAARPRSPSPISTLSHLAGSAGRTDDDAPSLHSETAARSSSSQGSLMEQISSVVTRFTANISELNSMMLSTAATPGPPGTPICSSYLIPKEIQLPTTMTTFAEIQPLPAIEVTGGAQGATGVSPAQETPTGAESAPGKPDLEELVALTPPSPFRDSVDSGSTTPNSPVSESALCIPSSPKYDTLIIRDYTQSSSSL
# Procedure, shortened: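 IP₃ production was gauged indirectly by IP-One ELISA for IP₁ accumulation. Dose–response curves were run without agonist and in the presence of 1 μM quisqualic acid.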
# [8] = tested on: Mus musculus; experiment: Anxiolytic activity in ip dosed Swiss Webster mouse assessed as increase in locomotor activity administered as single dose 15 mins prior to testing by open-field test; format: functional, organism-based; procedure, shortened: as §1
# [9] = tested on: Mus musculus; experiment: Anxiolytic activity in ip dosed Swiss Webster mouse assessed as increase in time spent in the centre region administered as single dose 15 mins prior to testing by open-field test; format: functional, organism-based; procedure, shortened: as §1
# [10] = tested on: Mus musculus; experiment: Anxiolytic activity in ip dosed Swiss Webster mouse assessed as increase in time spent in light compartment administered as single dose 15 mins prior to testing by light-dark box test; format: functional, organism-based; procedure, shortened: as §2
# [11] = tested on: Mus musculus; experiment: Anxiolytic activity in ip dosed Swiss Webster mouse assessed as increase in number of compartment transitions administered as single dose 15 mins prior to testing by light-dark box test; format: functional, organism-based; procedure, shortened: as §2
# [12] = tested on: Mus musculus; experiment: Anxiolytic activity in Swiss Webster mouse assessed as increase in locomotor activity at 3 to 30 mg/kg, ip administered as single dose 15 mins prior to testing by open-field test; format: functional, organism-based; procedure, shortened: as §1
# [13] = tested on: Mus musculus; experiment: Anxiolytic activity in Swiss Webster mouse assessed as increase in time spent in the centre region at 3 to 30 mg/kg, ip administered as single dose 15 mins prior to testing by open-field test; format: functional, organism-based; procedure, shortened: as §1
# [14] = tested on: Mus musculus; experiment: Anxiolytic activity in Swiss Webster mouse assessed as increase in time spent in light compartment at 3 to 30 mg/kg, ip administered as single dose 15 mins prior to testing by light-dark box test; format: functional, organism-based; procedure, shortened: as §2
# [15] = tested on: Mus musculus; experiment: Anxiolytic activity in Swiss Webster mouse assessed as increase in number of compartment transitions at 3 to 30 mg/kg, ip administered as single dose 15 mins prior to testing by light-dark box test; format: functional, organism-based; procedure, shortened: as §2
# [16] = biological target: Metabotropic glutamate receptor 5 (Rattus norvegicus) (UniProt P31424); experiment: Ratio of MPEP Ki to compound Ki for mGluR5 in Sprague-Dawley rat brain membrane; format: cell membranes
# [17] = tested on: Mus musculus; experiment: Anxiolytic activity in Swiss Webster mouse assessed as increase in locomotor activity at 0.1 to 0.3 mg/kg, ip administered as single dose 15 mins prior to testing by open-field test; format: functional, organism-based; procedure, shortened: as §1
# [18] = tested on: Mus musculus; experiment: Anxiolytic activity in Swiss Webster mouse assessed as increase in time spent in the centre region at 0.1 to 0.3 mg/kg, ip administered as single dose 15 mins prior to testing by open-field test; format: functional, organism-based; procedure, shortened: as §1
# [19] = tested on: Mus musculus; experiment: Anxiolytic activity in Swiss Webster mouse assessed as increase in time spent in light compartment at 0.1 to 0.3 mg/kg, ip administered as single dose 15 mins prior to testing by light-dark box test; format: functional, organism-based; procedure, shortened: as §2
# [20] = tested on: Mus musculus; experiment: Anxiolytic activity in Swiss Webster mouse assessed as increase in number of compartment transitions at 0.1 to 0.3 mg/kg, ip administered as single dose 15 mins prior to testing by light-dark box test; format: functional, organism-based; procedure, shortened: as §2
# [21] = tested on: Mus musculus; experiment: Anxiolytic activity in Swiss Webster mouse assessed as increase in locomotor activity at 3 mg/kg, ip administered as single dose 15 mins prior to testing by open-field test; format: functional, organism-based; parameters: dose 3 mg/kg; procedure, shortened: as §1
# [22] = tested on: Mus musculus; experiment: Anxiolytic activity in Swiss Webster mouse assessed as increase in time spent in the centre region at 3 mg/kg, ip administered as single dose 15 mins prior to testing by open-field test; format: functional, organism-based; parameters: dose 3 mg/kg; procedure, shortened: as §1
# [23] = tested on: Mus musculus; experiment: Anxiolytic activity in Swiss Webster mouse assessed as increase in time spent in light compartment at 3 mg/kg, ip administered as single dose 15 mins prior to testing by light-dark box test; format: functional, organism-based; parameters: dose 3 mg/kg; procedure, shortened: as §2
# [24] = tested on: Mus musculus; experiment: Anxiolytic activity in Swiss Webster mouse assessed as increase in number of compartment transitions at 3 mg/kg, ip administered as single dose 15 mins prior to testing by light-dark box test; format: functional, organism-based; parameters: dose 3 mg/kg; procedure, shortened: as §2
# [25] = tested on: Mus musculus; experiment: Anxiolytic activity in Swiss Webster mouse assessed as increase in locomotor activity at 0.3 mg/kg, ip administered as single dose 15 mins prior to testing by open-field test; format: functional, organism-based; parameters: dose 0.3 mg/kg; procedure, shortened: as §1
# [26] = tested on: Mus musculus; experiment: Anxiolytic activity in Swiss Webster mouse assessed as increase in time spent in the centre region at 0.3 mg/kg, ip administered as single dose 15 mins prior to testing by open-field test; format: functional, organism-based; parameters: dose 0.3 mg/kg; procedure, shortened: as §1
# [27] = tested on: Mus musculus; experiment: Anxiolytic activity in Swiss Webster mouse assessed as increase in time spent in light compartment at 0.3 mg/kg, ip administered as single dose 15 mins prior to testing by light-dark box test; format: functional, organism-based; parameters: dose 0.3 mg/kg; procedure, shortened: as §2
# [28] = tested on: Mus musculus; experiment: Anxiolytic activity in Swiss Webster mouse assessed as increase in number of compartment transitions at 0.3 mg/kg, ip administered as single dose 15 mins prior to testing by light-dark box test; format: functional, organism-based; parameters: dose 0.3 mg/kg; procedure, shortened: as §2
# T1 sequence (P31424 whole entry): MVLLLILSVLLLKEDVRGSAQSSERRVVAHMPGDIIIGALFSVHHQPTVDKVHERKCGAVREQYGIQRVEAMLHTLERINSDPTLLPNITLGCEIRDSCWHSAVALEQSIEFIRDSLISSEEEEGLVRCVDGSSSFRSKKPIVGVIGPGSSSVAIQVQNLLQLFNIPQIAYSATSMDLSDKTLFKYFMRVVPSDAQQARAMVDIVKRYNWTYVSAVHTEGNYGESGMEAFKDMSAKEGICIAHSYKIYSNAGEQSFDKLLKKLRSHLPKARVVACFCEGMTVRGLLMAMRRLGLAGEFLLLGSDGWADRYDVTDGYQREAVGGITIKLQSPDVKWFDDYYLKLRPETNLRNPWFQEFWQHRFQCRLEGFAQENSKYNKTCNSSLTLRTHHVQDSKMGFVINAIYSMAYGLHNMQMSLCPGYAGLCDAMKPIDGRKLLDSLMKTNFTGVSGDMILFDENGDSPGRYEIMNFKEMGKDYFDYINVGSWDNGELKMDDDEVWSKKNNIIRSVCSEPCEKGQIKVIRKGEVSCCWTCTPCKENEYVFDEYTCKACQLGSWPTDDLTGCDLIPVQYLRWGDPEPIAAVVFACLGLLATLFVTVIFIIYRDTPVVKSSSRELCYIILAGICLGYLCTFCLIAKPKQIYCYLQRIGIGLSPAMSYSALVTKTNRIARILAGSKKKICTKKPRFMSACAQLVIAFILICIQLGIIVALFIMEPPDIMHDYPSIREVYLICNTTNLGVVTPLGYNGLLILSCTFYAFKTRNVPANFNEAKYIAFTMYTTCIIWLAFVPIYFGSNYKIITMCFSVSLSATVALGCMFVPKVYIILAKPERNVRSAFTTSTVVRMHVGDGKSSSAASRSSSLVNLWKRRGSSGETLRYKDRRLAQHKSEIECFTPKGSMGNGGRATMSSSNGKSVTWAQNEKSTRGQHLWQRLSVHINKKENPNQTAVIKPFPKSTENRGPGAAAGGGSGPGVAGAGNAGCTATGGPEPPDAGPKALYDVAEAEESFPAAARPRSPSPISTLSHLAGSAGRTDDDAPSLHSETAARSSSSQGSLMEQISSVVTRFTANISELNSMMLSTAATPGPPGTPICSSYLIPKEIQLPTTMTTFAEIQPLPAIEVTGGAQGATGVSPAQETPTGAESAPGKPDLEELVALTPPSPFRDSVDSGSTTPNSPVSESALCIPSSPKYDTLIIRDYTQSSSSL
compound,measurement,setting,value
CCc1cccc(C#Cc2cccc(C#N)c2)n1,Ki,[1],3.4 nM
same,IC50,[2],80 nM
CCCCc1cccc(C#Cc2cccc(C#N)c2)n1,Ki,[1],45 nM
same,IC50,[2],700 nM
Cc1cccc(C#Cc2ccccc2)n1,Activity,[3],Active
same,Activity,[4],inactive
same,Activity,[5],inactive
same,Activity,[6],inactive
same,inhibition,[7],Dose-dependent effect
same,Activity,[8],Dose-dependent effect
same,Activity,[9],Dose-dependent effect
same,Activity,[10],Dose-dependent effect
same,Activity,[11],Dose-dependent effect
same,Activity,[12],Active
same,Activity,[13],Active
same,Activity,[14],Active
same,Activity,[15],Active
N#Cc1cc(F)cc(C#Cc2cccc(C#N)n2)c1,Ki,[1],2.7 nM
same,Ratio Ki,[16],6
same,inhibition,[7],Dose-dependent effect
same,Activity,[8],Dose-dependent effect
same,Activity,[9],Dose-dependent effect
same,Activity,[10],Dose-dependent effect
same,Activity,[11],Dose-dependent effect
same,Activity,[17],Active
same,Activity,[18],Active
same,Activity,[19],Active
same,Activity,[20],Active
same,Activity,[21],inactive
same,Activity,[22],inactive
same,Activity,[23],inactive
same,Activity,[24],inactive
same,IC50,[2],9 nM
COc1cccc(C#Cc2cc(F)cc(C#N)c2)n1,Ki,[1],40 nM
same,IC50,[2],400 nM
Cc1cccc(C#Cc2cc(F)cc(C#N)c2)n1,Ki,[1],0.67 nM
same,Ratio Ki,[16],24
same,inhibition,[7],Dose-dependent effect
same,Activity,[8],Dose-dependent effect
same,Activity,[9],Dose-dependent effect
same,Activity,[10],Dose-dependent effect
same,Activity,[11],Dose-dependent effect
same,Activity,[25],Active
same,Activity,[26],Active
same,Activity,[27],Active
same,Activity,[28],Active
same,Activity,[21],Active
same,Activity,[22],inactive
same,Activity,[23],inactive
same,Activity,[24],inactive
same,IC50,[2],2.4 nM
N#Cc1cncc(C#Cc2cccc(CO)n2)c1,Ki,[1],> 10000 nM
COc1cccc(C#Cc2cncc(C#N)c2)n1,Ki,[1],55 nM
same,IC50,[2],200 nM
N#Cc1cccc(C#Cc2cccc(F)n2)c1,Ki,[1],150 nM
same,IC50,[2],210 nM
Cc1cccc(C#Cc2cccc(C#N)c2)n1,Ki,[1],1.04 nM
same,IC50,[2],13 nM
COc1cc(C#N)cc(C#Cc2cccc(C)n2)c1,Ki,[1],1.29 nM
same,IC50,[2],3.4 nM

# Source: ChEMBL document CHEMBL2086345, “Metabotropic glutamate receptor 5 negative allosteric modulators as novel tools for in vivo investigation” (ACS Med Chem Lett, 2012)
